Screens deposited in PubChem BioAssay by several laboratories.
Only some compounds are listed: those with a hit (about 9.8% of all), similar ones and a draw of the others.
m-calpain inh = inhibitors of pig calpain II; AID 1236; 220,000 compounds, 0.37% hits; purified calpain II, fluorogenic peptide substrate, 30 min; inhibition, % at 16 µM;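 active means inhibition above about 50%, limit read from the data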
WT yeast gro inh = growth inhibition of WT yeast, mitochondrial fusion screen. AID 1362. 190,000 compounds, 2.1% hits. inhibition, % at 10 µM. mitochondrial fusion phenotypic screen, WT strain; in the data active means inhibition above about 58%; tested in S. cerevisiae
PMI act hi M6P = increases human PMI activity with near-saturating mannose 6-phosphate; coupled PMI enzyme assay, resazurin fluorescence, 20 min; active compounds read high; 1 = untreated enzyme, 0 = substrate-free blank; activation factor at 20 µM; 190,000 compounds, 0.34% hits; AID 1216;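 active means activation factor of 2 or more at 20 µM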
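assay system = human phosphomannose isomerase with PGI, G6PDH, diaphorase coupling enzymes | quantity = 15 ng/mL PMI | incubation = enzyme reaction with compound 20 min at room temperature | medium = HEPES pH 7.4 buffer with MgCl2 and Tween-20 | compound dosing = one concentration, 20 µM, in 1% DMSO | measured by = Diaphorase-driven resazurin-to-resorufin fluorescence, excitation 544, emission 590 nm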
PMI act = phosphomannose isomerase (human) activation; purified human PMI, coupled resazurin fluorescence, 20 min; active compounds read high; 1 = vehicle control, 0 substrate-free wells; activation factor at 20 µM; 190,000 compounds, 0.005% hits; AID 1214;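 active means activation factor of 2 or more at 20 µM, relative to plate controls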
L major viab = Leishmania major promastigote growth inhibition; Leishmania major promastigotes, resazurin fluorescence viability; inhibition, % at 10 µM; 200,000 compounds, 9% hits; in the data active means inhibition above about 50%;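 further: promastigotes grown with compound for 44 hours at 28 °C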
Rad51 HR inh = Rad51 (human) homologous recombination inhibition. Q06609. hRad51 DNA strand exchange, fluorescence dequenching. inhibition, % at 10 µM. 200,000 compounds, 0.085% hits. AID 1385;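 active means inhibition above 40% at the single screening dose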;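 further: 0% = DMSO control wells and 100% = blanks with heterologous ssDNA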
Target sequence (Q06609 whole entry, looked up): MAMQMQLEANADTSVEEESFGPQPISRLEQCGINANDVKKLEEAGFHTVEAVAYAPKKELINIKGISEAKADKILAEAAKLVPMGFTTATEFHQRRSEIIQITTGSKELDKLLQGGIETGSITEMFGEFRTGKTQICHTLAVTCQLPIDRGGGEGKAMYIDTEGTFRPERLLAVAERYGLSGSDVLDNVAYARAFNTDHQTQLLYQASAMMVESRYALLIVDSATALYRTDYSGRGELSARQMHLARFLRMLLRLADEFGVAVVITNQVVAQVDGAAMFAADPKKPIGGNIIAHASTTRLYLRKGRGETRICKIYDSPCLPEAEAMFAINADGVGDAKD
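Test system: preformed human Rad51 ssDNA filaments; also added: Donor/quencher-labelled 47-bp dsDNA substrate; doses: 10 µM final, single point; times: 37 °C 15-min filament assembly, 30-min compound preincubation, 15-min exchange; detection: FRET fluorescence dequenching, excitation 485 nm, emission 520 nm; read-out basis: Fluorescence-based percent inhibition, control- and blank-normalised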
* hit, by the source's call; x = not tested or not shown.

SMILES	m-calpain inh	WT yeast gro inh	PMI act hi M6P	PMI act	L major viab	Rad51 HR inh
CCOC(=O)N1CCN(S(=O)(=O)c2cc(C)c(C)cc2C)CC1	-5.5	-0.6	1	1	0.0	5.1
Cc1nn(CC(=O)Nc2cc(S(=O)(=O)N(C)C)ccc2Cl)c(C)c1[N+](=O)[O-]	22.8	7.5	1.1	1.1	71.6*	1.3
CCOc1ccc(-c2ccc(SC)nn2)cc1	7.8	67.7*	0.9	1	-0.1	5.7
Cc1cc(NC(=O)CSc2nc3sc4c(c3c(=O)n2C)CCCC4)no1	51.9*	-0.7	0.9	1	-5.3	x
O=C(O)CCCCNS(=O)(=O)/C=C/c1ccccc1	-1.2	-4.0	0.9	1	-10.0	0.3
CC(C)CCN1CCN(Cc2ccc(N3CCNC3=O)cc2)CC1CCO (centres undefined)	0.8	9.0	1	1	-4.6	x
O=C(NC(=S)N1CCN(c2ccc(O)cc2)CC1)c1cccs1	1.3	x	x	x	x	x
CCCC(=O)Nc1ccc(C(=O)/C=C/c2ccc(SC)cc2)cc1	-9.3	-0.9	0.9	0.9	23.3	-2.1
C=CCNCCCCOc1ccc(Br)cc1C	-7.2	2.9	1.1	1.1	98.6*	-1.1
CCCCc1ccc(NC(=O)N2CCNC(=O)C2CC(=O)Nc2ccsc2C(=O)OC)cc1 (centres undefined)	-46.0	x	x	x	x	16.0
Cc1cccc(C)c1Nc1c(-c2ccccn2)nc2ccccn12	2.5	67.6	1.1	1.1	100.3*	8.1
O=C1CCC(C(=O)NCCCn2ccnc2)N1 (centres undefined)	-19.8	3.8	0.9	0.9	66.0*	2.2
CC1CCCCC1N1CCN(C(=O)c2cccc(F)c2)CC1 (centres undefined)	-7.8	5.2	1.1	1	15.2	7.5
Cc1cccc2c1c1ccc3c(c1n2C)C(=O)C=CC3=O	-44.8	x	x	x	x	x
CC(=O)c1c(C)[nH]c(C(=O)CSc2nnc(C)s2)c1C	2.1	2.4	1.2	1.1	4.5	-13.9
COc1ccccc1/C=C/C(=O)c1ccc(Cl)cc1	-29.9	22.0	1	1	85.9*	-2.3
C/C(CC(=O)NC1CCCCC1)=N\NC(=O)COc1ccc(C)cc1Br	-12.1	11.6	1.1	1	-2.4	x
CC(C)(C)C(=O)NC(=S)NNC(=O)c1ccc(-c2ccccc2)cc1	-69.1	67.5*	1.2	1	96.6*	-42.8
C#CCn1c(=NC(=O)c2ccc(S(=O)(=O)N3CCCc4ccccc43)cc2)sc2cc(S(N)(=O)=O)ccc21	-24.4	6.9	0.8	0.7	99.5*	-1.8
Cc1ccccc1C(=O)NNC(=S)NC(=O)COc1ccccc1	8.7	-12.1	1	0.8	4.2	5.4
COc1cccc(NC(=S)N(Cc2ccccn2)Cc2ccccc2Cl)c1	10.3	68.5*	1	1	61.5*	-2.3
CCOc1ccc(CNCc2cccnc2)cc1	3.9	-8.4	1	0.9	89.5*	1.3
O=C(Oc1cccc(C(=S)N2CCCCC2)c1)c1ccccc1	-22.2	60.1*	0.9	0.9	-5.6	12.9
O=C(O)c1ccccc1C(=O)NCC(O)COc1ccc(Cl)cc1 (centres undefined)	4.3	x	x	x	x	7.3
CCOC(=O)N1CCN(CCC(=O)Nc2ccc(C)c(Br)c2)CC1	10.3	0.0	0.9	0.9	73.5*	-12.6
SMILES	m-calpain inh	WT yeast gro inh	PMI act hi M6P	PMI act	L major viab	Rad51 HR inh
Cn1nc(C(=O)Nc2ccc(S(=O)(=O)Nc3ncccn3)cc2)ccc1=O	-25.0	x	x	x	x	-3.4
O=C(NCCC1=CCCCC1)c1ccc(CN2CCOCC2)cc1	-7.9	-1.4	1.2	1.1	81.2*	-4.6
Cc1ccc2nc3c(cc(C(N)=S)c(=N)n3CCCOC(C)C)c(=O)n2c1	-117.5	11.6	1.3	1.5	85.7*	1.7
O=C1OC(N2CCN(C/C=C/c3ccccc3)CC2)c2ccccc21 (centres undefined)	7.5	0.9	0.9	1	55.8*	x
CCOc1ccccc1OCCOc1ccc(F)cc1	34.5	-4.1	1	1.1	-1.9	-0.7
CN1C(=O)/C(=N\OC(=O)c2ccccc2Cl)c2ccccc21	-12.7	15.8	0.9	1	2.1	-54.4
CCOC(=O)/C(C#N)=C\c1cccnc1	-11.0	-12.3	1	1	-4.4	2.7
Cc1cccc(C2CC(c3ccc(Cl)cc3)Nc3nc(N)nn32)c1 (centres undefined)	15.9	5.5	0.9	0.9	64.3*	11.1
Cc1cc(C)c(C(=O)Cn2nc(C)c([N+](=O)[O-])c2C)cc1C	-2.7	-15.8	1	0.9	-0.9	-2.6
Cc1cccc(NCc2ccc(O)c3ncccc23)c1	3.0	-0.6	0.3	0.6	-3.9	-6.5
CCOc1cc(/C=C(/NC(C)=O)C(=O)O)cc(Cl)c1OCc1ccc(Br)cc1	40.5	x	x	x	x	14.5
O=C(CCSCc1ccc(Cl)cc1)NCc1cccnc1	-18.5	5.9	1.2	1.1	-8.2	2.9
COCCn1c(C)cc(C(=O)CSc2nc3ccccc3c(=O)n2Cc2ccco2)c1C	7.6	-29.8	0.9	1	77.8*	1.0
S=C(NCCCn1ccnc1)Nc1ccc(Cl)cc1Cl	-2.4	-0.4	1	0.9	18.1	9.2
Cc1c(C(=O)NCCSCc2cccc(C(F)(F)F)c2)cnn1-c1ccc(F)cc1	10.5	x	x	x	x	18.8
Nc1cccc(C2=Nc3cccc4cccc(c34)N2)c1	29.2	37.8	0.9	1	0.3	-4.4
Cc1ccc(Cl)cc1N1CCN(C(=S)NCCc2ccccc2)CC1	4.1	66.2*	0.9	0.9	0.5	10.9
Cc1nnc(Oc2ccccc2F)c2ccccc12	61.4*	-4.2	0.9	1	-10.1	7.7
Cc1nc2cc(NC(=O)Nc3ccc(Br)cc3)ccc2o1	-12.7	5.9	0.9	0.9	12.8	10.3
CCOP(=O)(OCC)c1nc(-c2ccc(Cl)cc2Cl)oc1N1CCOCC1	-22.3	-11.1	1	0.9	-0.7	-6.8
CC(C)(C)NS(=O)(=O)c1ccc(CCC(=O)Nc2cc(Cl)ccc2Oc2ccccc2)cc1	21.4	12.4	0.8	0.7	98.0*	4.3
O=C(Nc1ccccc1Cl)c1ccc(-n2cccn2)c([N+](=O)[O-])c1	-24.5	1.4	0.9	1	6.3	3.2
CCC(C)(C)n1nnnc1C(c1ccc(C)cc1)N1CCN(Cc2ccc3c(c2)OCO3)CC1 (centres undefined)	2.8	16.3	1	1	80.6*	3.2
O=c1oc2cc(O)ccc2cc1-c1nc2c(s1)CCc1ccccc1-2	-243.1	98.0*	0.4	0.8	-11.8	x
